# An excerpt weighted towards active compounds, which were near 4.3% of everything screened.
# APP 5'UTR act: activators of APP 5'UTR luciferase reporter, primary screen, SH-SY5Y cells. activation, % at 2 µM. SH-SY5Y APP 5'UTR luciferase reporter, luminescence; zero percent = DMSO vehicle wells. AID 1276, 2008. 1% of 190,000 active;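 active = activation above a set limit, based on mean plus 3 SD of controls, cut at about 140% in these data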
# FLuc inh counter: firefly luciferase enzyme inhibitors, primary screen, artefact control for luciferase-based inhibitor screens, biochemical, luminescence, ATPLite; 10 min; inhibition, % at 10 µM; 1.5% of 200,000 active;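 active = inhibition above about 50% when tested at 10 µM, limit read from the data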
# Target sequence (P08659 whole entry, looked up): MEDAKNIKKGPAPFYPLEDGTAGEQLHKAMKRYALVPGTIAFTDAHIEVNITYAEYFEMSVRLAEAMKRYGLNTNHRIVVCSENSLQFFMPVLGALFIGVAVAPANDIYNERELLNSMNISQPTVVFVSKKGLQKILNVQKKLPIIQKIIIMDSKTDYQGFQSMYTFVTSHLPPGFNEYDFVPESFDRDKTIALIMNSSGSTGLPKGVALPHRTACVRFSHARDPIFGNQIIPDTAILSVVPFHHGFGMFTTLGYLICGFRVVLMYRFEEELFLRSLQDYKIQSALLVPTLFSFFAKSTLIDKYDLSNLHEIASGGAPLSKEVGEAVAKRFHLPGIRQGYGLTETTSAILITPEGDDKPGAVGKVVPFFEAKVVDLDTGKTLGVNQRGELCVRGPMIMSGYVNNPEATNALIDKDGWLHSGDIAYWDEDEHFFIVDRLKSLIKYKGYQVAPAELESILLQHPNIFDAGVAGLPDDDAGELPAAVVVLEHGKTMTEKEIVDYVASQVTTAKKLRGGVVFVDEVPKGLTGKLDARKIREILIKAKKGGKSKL
# FLuc act counter: FLuc activators, initial screening, artefact control for FLuc-dependent activation tests, biochemical, ATPlite luminescence; ATPlite luciferase biochemical, 10 min; 0 = ATP-free wells, 1 = DMSO control; AID 1027, 2008; 200,000 tested, under 10 active; activation factor at 10 µM; Luciferin 4-monooxygenase (Photinus pyralis), P08659;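 active = luciferase activation factor, scaled between plate controls, of at least 2 with compound at 10 µM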
#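 System: Luciferase/luciferin detection reagent, cell-free biochemical luciferase assay | Medium: PBS buffer for ATP | Dosing: Test compounds dosed from 2 mM stocks in 100% DMSO | Timing: 10 min at ambient temperature | Signal: Luminescence measurement of luciferase light output | Evaluation: Luciferase activation, seen as luminescence increase over controls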
# NF-kB neuron act: activators of NF-kB expression in neurons, primary screen, cell-based, HTS; AID 1239, 2008; human neuronal cells, NF-kB reporter expression; active compounds read high; fold change at 12.5 µM; 1.6% of 190,000 active; in the data active = fold change above about 3.3
# STAT1 activator: STAT1 signaling activators, primary screen, cell-based, HTS, luciferase reporter | 2.6% of 200,000 active | NIH 3T3 STAT1-luciferase reporter, IFN-gamma, luminescence; 100% = IFN-gamma alone, no compound | activation (% of control), % at 5.5 µM | AID 932, 2007;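 active = activation above the screen-wide mean activation plus 3 SD, cut at about 130% in these data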;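 also: raw ratio to IFN-gamma control signal so 100% means no change and 0% no light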
# Starred values were filed as active, the others as inactive; . = no result shown.
SMILES,APP 5'UTR act,FLuc inh counter,FLuc act counter,NF-kB neuron act,STAT1 activator
O=C(NCc1ccc(Cl)cc1)c1cnn2ccccc12,77,21,0.8,2.4,131*
Nc1ncccc1OCc1ccc(Br)cc1,67,12,0.9,3.1,141*
CC(=O)c1sc(-c2ccc(Cl)cc2)nc1C,36,-4,1,1.4,133*
CC(C)Oc1ccccc1/C=N/NC(=O)c1ccc(F)cc1,0,17,0.8,1.2,102
O=C(/C=C/c1ccccc1)NC(NC(=S)Nc1cc(Cl)ccc1Cl)C(Cl)(Cl)Cl (stereo not drawn),7,0,1,0.98,97
CCn1cc(/C=N\NC(=O)Cc2ccc(Cl)cc2)cn1,-4,-1,1,1.3,102
C[N+]1(CC(=O)Nc2ccc(F)cc2)CCN(C(=O)c2ccco2)CC1,6,-5,1.1,1.1,107
Cc1c(F)cccc1NS(=O)(=O)c1ccc(OCCNS(C)(=O)=O)cc1,0,-1,1,0.66,89
CCOC(=O)C1C(=O)C(C(C)=O)C(=O)CC1CC(C)SCC (stereo not drawn),-14,-1,1,0.99,101
Cc1nn(CCOc2cccc(Br)c2)c(C)c1[N+](=O)[O-],5,-4,1,0.88,102
CN1C(=O)NC(c2cccc(O)c2)C(C(=O)c2cccs2)C1(O)C(F)(F)F (stereo not drawn),135*,-3,1,1.8,99
Cc1ccc(C(=O)Nc2ccc(Cl)cn2)cc1,172*,74*,0.3,6.6*,123
O=C(/C=C/c1ccccc1Cl)Nc1cccc(O)c1,191*,84*,0.2,12*,69
O=c1c2ccccc2ncn1CCOCCOc1ccc([N+](=O)[O-])cc1,-5,-4,1,1.1,129*
Cc1cccc(C(=O)N/N=C/c2ccc3c(c2)OCO3)n1,-6,8,0.9,1.4,100
O=C(Nc1ccc(/C=C/c2nc3ccccc3o2)cc1)c1cccc(C(F)(F)F)c1,15,-8,1.1,1.1,125
COc1ccccc1NC(=O)c1cc2ccccc2o1,46,27,0.7,2.4,154*
CCc1ccc(NC(=O)c2c(C(=O)Nc3ccccc3)sc3nc(C)cc(=O)n23)cc1,3,-1,1,0.9,102
O=C(Nc1ccc(N2CCOCC2)c(Cl)c1)c1ccco1,113,59*,0.4,3.4*,149*
O=C(Oc1ccc(/C=N/O)cc1)c1ccccc1Cl,61,18,0.8,2,142*
Cc1cc(C)cc(OCC(=O)OCC(=O)Nc2c(C)n(C)n(-c3ccccc3)c2=O)c1,-16,0,1,1,104
COc1ccc(-c2nnnn2-c2ccc(F)cc2F)cc1,6,-6,1.1,3.9*,96
Cc1ccc(C)c(NC(=S)NC23CN4CN(CN(C4)C2)C3)c1,4,-2,1,1,98
O=C(Nc1nc(-c2cccs2)cs1)C1=COCCO1,88,32,0.7,3.6*,149*
CC(=O)Nc1ccc(Nc2nc(C)nc3c2oc2ccccc23)cc1,4,-4,1,0.54,99
SMILES,APP 5'UTR act,FLuc inh counter,FLuc act counter,NF-kB neuron act,STAT1 activator
O=C1c2ccccc2C(=O)N1CCCOc1ccccc1,10,3,1,2.1,124
O=C(Nc1cc2c(cc1Cl)OCCCO2)c1ccccc1,65,9,0.9,2.8,133*
C=CCSc1nc2ccccc2n1C(=O)/C=C/c1cc(OC)c(OC)c(OC)c1,-58,-1,1,0.7,145*
Cc1noc(C)c1CSc1nc2ccccc2s1,23,-2,1,1.4,104
CCc1ccc(C2CC(c3ccco3)=NN2S(C)(=O)=O)cc1 (stereo not drawn),155*,48,0.5,4.8*,138*
COc1ccc2c(c1OC)C(=O)N(c1ccccn1)C2,111,33,0.7,2.5,149*
CCOc1ccc(NCC(=O)N/N=C/C=C/c2ccccc2)cc1,-7,56*,0.4,1.3,104
CCOCC(=O)Nc1c(C(=O)Nc2ccccc2OC)oc2ccccc12,9,-4,1,1.2,106
Cc1ccc2nc(-c3ccc(NC(=O)COC(=O)c4ccco4)cc3)sc2c1,148*,-1,1,4.3*,141*
